# hK5 inh = kallikrein 5 (human) inhibition | Q9Y337 | recombinant hK5, fluorogenic AMC substrate cleavage | inhibition, % at 5 µM | actives 0.59% (n = 210,000) | AID 873;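 active = inhibition of 40% or more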;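 note: 0% = enzyme controls without compound and 100% = no-enzyme blanks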
# FXIIa inh = factor XIIa (human) inhibition | purified FXIIa, Boc-QGR-AMC fluorogenic substrate, 2 h | inhibition, % at 5 µM | actives 0.3% (n = 220,000) | AID 800; in the data active = inhibition above about 40%;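 note: 0% = enzyme with no compound and 100% = blank without enzyme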
# Target sequence (P00748 20-372 limits assumed): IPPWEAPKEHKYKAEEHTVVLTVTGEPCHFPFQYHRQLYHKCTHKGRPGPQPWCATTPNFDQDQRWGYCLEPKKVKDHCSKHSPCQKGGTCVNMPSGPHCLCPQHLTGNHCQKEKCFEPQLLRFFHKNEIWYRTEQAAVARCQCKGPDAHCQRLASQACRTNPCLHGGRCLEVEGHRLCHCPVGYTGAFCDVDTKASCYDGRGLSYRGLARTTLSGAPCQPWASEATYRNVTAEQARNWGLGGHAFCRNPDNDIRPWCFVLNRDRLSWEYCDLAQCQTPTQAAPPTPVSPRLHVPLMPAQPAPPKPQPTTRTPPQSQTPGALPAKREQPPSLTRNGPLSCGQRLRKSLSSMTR
# Target sequence (P00748 373-615 limits assumed): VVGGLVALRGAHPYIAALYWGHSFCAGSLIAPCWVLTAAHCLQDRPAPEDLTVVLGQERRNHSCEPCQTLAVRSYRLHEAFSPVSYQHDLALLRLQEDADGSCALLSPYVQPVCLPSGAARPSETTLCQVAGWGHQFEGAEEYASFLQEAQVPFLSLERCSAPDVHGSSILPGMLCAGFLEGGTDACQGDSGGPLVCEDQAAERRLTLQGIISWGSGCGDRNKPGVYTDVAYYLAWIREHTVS
# FXIa inh 1536 = inhibitors of human coagulation factor XIa | P03951 | inhibition, % at 5 µM | actives 0.14% (n = 220,000) | AID 798 | purified FXIa, Boc-Glu-Ala-Arg-AMC fluorogenic substrate;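 active = inhibition of at least 40%; inactive = inhibition below 40%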;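 note: fluorescence of freed AMC excited at 355 nm; 0% = enzyme without compound and 100% = no enzyme blank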
# Thrombin inh = thrombin (human) inhibition | P00734 | alpha-thrombin, Boc-VPR-AMC fluorogenic substrate cleavage | inhibition, % at 5 µM | actives 0.26% (n = 220,000);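 active = inhibition at or above 40%; inactive = inhibition below 40%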;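 note: 0% = enzyme with no compound and 100% = wells without enzyme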
#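 System – human alpha-thrombin protein · Reagent – Boc-VPR-AMC substrate, 15 µM final · Compound – 5 µM single dose in 0.2% DMSO · Schedule – reaction at room temperature · Technique – AMC fluorescence at 355 nm excitation and 460 nm emission · Read-out basis – % inhibition relative to enzyme controls and enzyme-free blanks · Control set – no-compound enzyme wells and no-enzyme blanks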
# m-calpain inh = calpain II (pig) inhibition; actives 0.37% (n = 220,000); purified calpain II, fluorogenic peptide substrate, 30 min; inhibition, % at 16 µM;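 active = inhibition above about 50%, limit read from the data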
# Active calls of the source: *; i = inactive; . = not tested or not shown. In the library only some 1.4% were active in any assay of this set; here they are far more common.
SMILES,hK5 inh,FXIIa inh,FXIa inh 1536,Thrombin inh,m-calpain inh
O=C(NC1CCCCCCC1)C1c2ccccc2C(=O)N1Cc1cccs1 (centres undefined),-2.2,9.2,0.4,0.7,12.6
Cc1ccc(C)c(C2=CSC3=NCCN23)c1,79.9*,17.7,6.1,12.4,15.2
COc1ccc(-n2cnc3scc(-c4ccccc4)c3c2=O)cc1,-4.3,2.9,-4.9,-9.8,20.7
C/C(=N\NC(=O)c1ccccc1C)c1cccc([N+](=O)[O-])c1,-18.7,5.6,-10.8,3.1,-7.8
CCOc1ccc(NC(=O)c2ccc(CNc3c(N4CCCC4)c(=O)c3=O)cc2)cc1,7.3,21.3,10.5,41.1*,8.0
OCCCCCN=c1cc(-c2ccccc2)oc2ccc(Cl)cc12,69.3*,12.8,6.0,59.7*,18.5
CC(C)Cn1c(-c2csc(C(C)C)c2)n[nH]c1=S,-3.3,6.0,-0.5,-4.2,54.1*
CCOc1ccccc1OCCCC(=O)Nc1sccc1C(N)=O,-23.8,-5.7,-9.7,-7.0,16.8
CCn1c(C)nc2cc(C(=O)n3cc(C(=O)c4ccccc4O)cn3)ccc21,-1.9,37.4,13.6,-4.6,-0.6
COc1ccc(N2C(=O)C3CCCCC3C2=O)cc1NC(=O)c1ccccc1 (centres undefined),8.9,8.9,-0.4,-6.7,-8.9
COc1cc(NC(=O)CN2CCN(S(=O)(=O)c3ccc(C(C)C)cc3)CC2)cc(OC)c1,40.5*,26.0,14.7,10.4,35.0
O=C(NCc1ccccc1)c1cccnc1N1CCOCC1,72.1*,-7.8,2.4,10.2,9.1
O=C1c2ccccc2C(=O)N1OS(=O)(=O)c1ccccc1,-23.1,76.5*,42.7*,34.3,-13.3
COCCNC(=O)/C(C#N)=C/c1c(N2CC(C)OC(C)C2)nc2ccccn2c1=O (centres undefined),-13.7,5.3,-2.6,-11.6,-48.8
COc1ccc(-c2[nH]ncc2C2N=C(N)Nc3nc4ccccc4n32)cc1 (centres undefined),18.3,31.0,47.2*,8.7,38.5
CCOC(=O)N1CCN(c2c(NCCc3ccccc3)c(=O)c2=O)CC1,1.1,11.4,4.2,0.9,8.0
Cc1ccc2c(C)c(C(=O)Nc3nnc(C)s3)oc2c1,-1.8,40.0*,22.5,8.7,-1.1
CC12COC3(C(=O)Nc4nccs4)CC1CCC32C (centres undefined),71.8*,13.7,0.7,12.3,2.9
CCc1cccc(CC)c1N(COC)C(=O)Cn1nnc2ccccc21,-9.5,13.8,4.1,5.4,-12.9
CC(C)CC(=O)Nc1nnc(SCC(=O)Nc2ccc(F)cc2)s1,-9.6,3.9,-6.0,-10.5,54.0*
Cc1cc(C(=O)Nc2ccc(N3CCCC3)c(Cl)c2)ccc1[N+](=O)[O-],-8.5,16.0,4.0,-0.7,50.1*
COc1cc(/C=C2\C(=N)N3N=CSC3=NC2=O)cc(Br)c1OC(=O)c1ccco1,0.8,6.1,0.7,2.2,17.1
CSc1nc(SCC(=O)NCc2ccco2)c2c3c(sc2n1)COC(C)(C)C3,-29.4,6.5,-0.6,-9.7,-209.5
CC1=CC(c2ccc(Cl)cc2)n2nc(N3C(=O)CCC3=O)nc2N1 (centres undefined),-14.6,3.0,-4.8,6.2,-295.1
Cc1ccc(C(=O)NCCSc2ccccc2)cc1S(=O)(=O)Nc1ccccc1,-1.4,4.5,-5.5,-7.8,6.5
SMILES,hK5 inh,FXIIa inh,FXIa inh 1536,Thrombin inh,m-calpain inh
CC(CNC(=O)c1cccs1)c1ccc([N+](=O)[O-])cc1 (centres undefined),.,12.6,3.4,2.4,-2.6
Cn1nccc1NC(=O)Nc1cccc(Cl)c1,2.5,13.3,2.4,-2.3,-24.1
Cc1csc(NC(=O)C2CCN(S(=O)(=O)c3ccccc3F)CC2)n1,2.2,12.9,-0.6,-3.2,-4.5
O=C(Cc1ccc(Cl)c(Cl)c1)Nc1cccc(S(=O)(=O)N2CCOCC2)c1,-2.1,2.2,-4.1,8.8,14.3
Cc1ccc(C)c(NC(=O)/C(C#N)=C/c2cn(CC(=O)NCc3ccco3)c3ccccc23)c1,45.8*,1.4,11.8,30.7,30.1
O=C(COc1ccccc1CNCc1ccccc1)Nc1ccccc1,16.0,14.7,1.1,1.1,-17.9
COc1ccc(/C=N/NC(=O)CN2CCN(Cc3ccccc3)CC2)cc1Br,5.2,7.3,-4.9,-2.6,19.6
O=C(Oc1cncc(Cl)c1)c1ccco1,41.7*,60.9*,83.7*,20.5,2.4
COc1cc(-c2nc3cccc(C)n3c2NCC2CCCO2)ccc1O (centres undefined),-3.0,8.9,-4.0,-9.1,i
COc1cccc(CNc2ccc(N3CCCCC3)cc2)c1OC,13.0,11.5,15.8,-0.6,15.8
CCCCCCCCCCCCCCCCn1cc[n+](CC(C)=O)c1,-11.8,3.8,-4.1,3.2,53.8*
O=C(O)/C=C/C(=O)c1ccc2c(c1)NC(=O)CO2,-9.0,1.9,-5.7,2.6,-17.6
O=[N+]([O-])c1ccc2c(c1)c1ccccc1n2CCO,22.7,50.0*,24.4,39.1,8.1
O=C(C[n+]1cnn(CC(=O)c2ccc(Cl)cc2Cl)c1)c1ccc([N+](=O)[O-])cc1,0.1,7.1,3.6,51.2*,5.5
CNC(=O)c1ccc(NC(=O)/C=C/c2cccc(F)c2)cc1,-0.4,3.9,-1.7,-4.1,-31.0
CCOC(=O)c1sc(NS(=O)(=O)c2cc(C)ccc2C)nc1C,40.5*,21.7,14.0,30.4,4.4
COc1ccccc1C(=O)N(CCC1CCCN1C)c1nc2ccccc2s1 (centres undefined),-0.5,2.5,-1.5,-1.4,-8.3
CCN(CC)CCc1c(C)[nH]c(C(=O)OCc2ccccc2)c1C,-12.3,7.5,7.8,-5.4,58.0*
COc1ccc(-c2cc(-c3nnc(COC(=O)CC4CC5CCC4C5)o3)c3ccccc3n2)cc1OC (centres undefined),23.6,42.4*,17.2,24.6,-105.2
Cc1c(C(=O)NCCc2ccccc2)oc2ccc(S(=O)(=O)N3CCC4(CC3)OCCO4)cc12,-5.9,7.6,7.7,-1.1,19.0
O=c1cc(CN2CCN(c3ccc(F)cc3)CC2)c2cc3c(cc2o1)CCCC3,40.3*,27.0,18.4,17.0,5.7
O=C(Nc1nc(=O)[nH]s1)c1ccccc1,-0.7,9.5,-0.9,-3.9,57.0*
CC(C)(C)C(=O)Nc1ccc(C(=O)N/N=C/c2ccccc2OC(=O)c2ccc(Cl)cc2)cc1,-11.2,18.9,11.6,-1.1,-33.4
Cc1ccc(-c2noc(CN3CCC(C(N)=O)CC3)n2)cc1,86.3*,25.9,2.1,103.8*,-5.1
O=C(N/N=C/c1ccc(O)c(O)c1O)/C(=C/c1ccc([N+](=O)[O-])cc1)NC(=O)c1ccccc1,i,41.2*,27.0,5.6,-20.9
COc1ccccc1NS(=O)(=O)c1ccc(O)c(C(=O)OCC(=O)c2ccc(Cl)cc2Cl)c1,32.3,31.7,49.2*,28.9,-20.6
CS(=O)(=O)N(CC(=O)N/N=C/c1ccccc1C(=O)O)c1cccc(Cl)c1Cl,16.4,56.6*,36.1,20.5,-5.9
